# Experimental data from ChEMBL document CHEMBL1955779, “Favourable involvement of α2A-adrenoreceptor antagonism in the I₂-imidazoline binding sites-mediated morphine analgesia enhancement” (Bioorg Med Chem, 2012).
# Calls of active or inactive are those of the source. No cut-off for these calls is given here.
# Columns and labels:
# Mus musculus [1] = test: Potentiation of morphine-induced analgesic activity in CD1 mouse assessed as latency in radiant heat-induced tail flick at 1.250 mg/kg, ip administered 15 mins prior to morphine measured up to 120 mins; type: functional, organism-based; design: dose 1.25 mg/kg
# How it was run: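 Male CD-1 mice (25–35 g) were given ip pretreatment in distilled-water vehicle 15 min before morphine 5.0 mg/kg sc or saline. Radiant-heat IR tail-flick was applied to the lower third of the tail. Basal latency (2–3 s) was the mean of two trials 30 min apart. Readings at 30, 60, 90, 120 and 240 min post-morphine were expressed as %MPE. Means ± SEM, 8–10 mice.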
# Mus musculus [2] = test: Antinociceptive activity in CD1 mouse assessed as latency in radiant heat-induced tail flick at 1 mg/kg, ip from 30 to 240 mins; type: functional, organism-based; design: dose 1 mg/kg
# How it was run: (§1)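 Male CD-1 mice, 25–35 g. Radiant heat tail-flick: I.R. source aimed at lower third of tail; basal latency (2-3 s) is the mean of two trials 30 min apart. Test agent 1 or 2 mg/kg ip, or distilled water vehicle, given 15 min before morphine 5.0 mg/kg sc or saline. Readings at 30, 60, 90, 120 and 240 min after morphine, as %MPE; 8–10 mice, means ± SEM.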
# Mus musculus [3] = test: Antinociceptive activity in CD1 mouse assessed as latency in radiant heat-induced tail flick at 2 mg/kg, ip from 30 to 240 mins; type: functional, organism-based; design: dose 2 mg/kg; how it was run: as §1
# [4] = target: T1, Alpha-2A adrenergic receptor (Homo sapiens, UniProt P08913); test: Displacement of [3H]RX821002 from human alpha2A adrenergic receptor expressed in CHO cells after 30 mins by scintillation counting; type: cell-based
# T1 sequence (P08913 whole entry): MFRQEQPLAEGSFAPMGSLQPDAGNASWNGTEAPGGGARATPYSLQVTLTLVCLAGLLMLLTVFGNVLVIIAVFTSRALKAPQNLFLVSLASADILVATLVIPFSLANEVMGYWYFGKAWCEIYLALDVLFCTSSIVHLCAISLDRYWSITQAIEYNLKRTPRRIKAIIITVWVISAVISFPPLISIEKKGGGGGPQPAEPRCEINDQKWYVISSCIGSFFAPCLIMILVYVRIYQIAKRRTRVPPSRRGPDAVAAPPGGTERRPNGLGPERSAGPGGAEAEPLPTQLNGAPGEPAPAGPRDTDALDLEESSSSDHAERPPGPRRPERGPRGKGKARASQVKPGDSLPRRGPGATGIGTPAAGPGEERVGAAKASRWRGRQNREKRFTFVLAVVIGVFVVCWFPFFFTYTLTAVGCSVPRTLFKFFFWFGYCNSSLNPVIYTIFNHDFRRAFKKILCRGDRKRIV
# [5] = target: T2, Alpha-2B adrenergic receptor (Homo sapiens, UniProt P18089); test: Displacement of [3H]RX821002 from human alpha2B adrenergic receptor expressed in CHO cells after 30 mins by scintillation counting; type: cell-based
# T2 sequence (P18089 whole entry): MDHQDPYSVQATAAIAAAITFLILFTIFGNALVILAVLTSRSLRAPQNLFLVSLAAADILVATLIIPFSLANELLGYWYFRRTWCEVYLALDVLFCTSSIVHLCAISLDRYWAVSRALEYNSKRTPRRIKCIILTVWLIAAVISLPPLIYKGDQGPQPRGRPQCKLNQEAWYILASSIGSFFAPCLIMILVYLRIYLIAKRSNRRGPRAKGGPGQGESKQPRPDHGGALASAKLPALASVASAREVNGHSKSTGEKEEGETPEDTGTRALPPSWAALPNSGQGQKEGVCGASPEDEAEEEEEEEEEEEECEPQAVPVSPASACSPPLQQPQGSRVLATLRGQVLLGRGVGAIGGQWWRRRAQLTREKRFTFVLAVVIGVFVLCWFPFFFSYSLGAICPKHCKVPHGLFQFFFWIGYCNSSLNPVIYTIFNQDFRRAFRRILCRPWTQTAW
# Mus musculus [6] = test: Potentiation of morphine-induced analgesic activity in CD1 mouse assessed as latency in radiant heat-induced tail flick at 1 mg/kg, ip administered 15 mins prior to morphine measured up to 120 mins; type: functional, organism-based; design: dose 1 mg/kg; how it was run: as §1
# [7] = target: T3, 5-hydroxytryptamine receptor 1A (Homo sapiens, UniProt P08908); test: Binding affinity to 5HT1A receptor
# T3 sequence (P08908 whole entry): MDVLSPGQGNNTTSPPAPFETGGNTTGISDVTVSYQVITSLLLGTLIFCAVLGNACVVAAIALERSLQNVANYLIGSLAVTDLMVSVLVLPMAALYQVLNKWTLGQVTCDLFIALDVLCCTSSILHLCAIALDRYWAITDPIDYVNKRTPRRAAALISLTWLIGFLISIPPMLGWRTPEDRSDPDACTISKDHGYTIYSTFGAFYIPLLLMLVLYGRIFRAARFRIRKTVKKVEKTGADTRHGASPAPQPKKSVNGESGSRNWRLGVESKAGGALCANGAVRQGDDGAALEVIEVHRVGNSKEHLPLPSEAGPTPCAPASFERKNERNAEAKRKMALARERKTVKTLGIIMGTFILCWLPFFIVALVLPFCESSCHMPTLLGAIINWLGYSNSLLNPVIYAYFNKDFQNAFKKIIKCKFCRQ
# [8] = target: T4, Alpha-2C adrenergic receptor (Homo sapiens, UniProt P18825); test: Displacement of [3H]RX821002 from human Alpha-2C adrenergic receptor expressed in CHO cells after 30 mins by scintillation counting; type: cell-based
# T4 sequence (P18825 whole entry): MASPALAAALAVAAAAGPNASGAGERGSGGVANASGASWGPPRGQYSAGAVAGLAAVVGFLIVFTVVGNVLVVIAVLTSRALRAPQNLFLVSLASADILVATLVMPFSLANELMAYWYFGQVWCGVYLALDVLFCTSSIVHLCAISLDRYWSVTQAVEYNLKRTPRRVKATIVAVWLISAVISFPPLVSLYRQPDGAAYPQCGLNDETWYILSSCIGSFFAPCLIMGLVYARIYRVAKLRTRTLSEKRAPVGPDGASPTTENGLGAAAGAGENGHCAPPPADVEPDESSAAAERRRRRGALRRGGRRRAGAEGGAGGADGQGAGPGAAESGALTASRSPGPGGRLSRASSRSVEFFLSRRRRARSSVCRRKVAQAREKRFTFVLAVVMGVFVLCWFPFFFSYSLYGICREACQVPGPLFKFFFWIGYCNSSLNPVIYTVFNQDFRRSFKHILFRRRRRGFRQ
# [9] = target: T5, Alpha-2A adrenergic receptor (Homo sapiens) (UniProt P08913); test: Antagonist activity at human alpha2A adrenergic receptor expressed in CHO cells assessed as inhibition of clonidine-induced extracellular acidification after 30 mins by cytosensor microphysiometry; type: functional, cell-based
# T5 sequence (whole entry): T1 sequence (P08913 whole entry)
# How it was run: (§2)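 pKb from cytosensor microphysiometry on CHO cells each expressing one human α2 subtype (α2A, α2B or α2C). Antagonist shift of the clonidine agonist concentration-effect curve was measured. Means ± SEM of three to six separate experiments.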
# [10] = target: T6, Alpha-2C adrenergic receptor (Homo sapiens) (UniProt P18825); test: Antagonist activity at human Alpha-2C adrenergic receptor expressed in CHO cells assessed as inhibition of clonidine-induced extracellular acidification after 30 mins by cytosensor microphysiometry; type: functional, cell-based; how it was run: as §2
# T6 sequence (whole entry): T4 sequence (P18825 whole entry)
# [11] = target: T7, Alpha-2B adrenergic receptor (Homo sapiens) (UniProt P18089); test: Antagonist activity at human alpha2B adrenergic receptor expressed in CHO cells assessed as inhibition of clonidine-induced extracellular acidification after 30 mins by cytosensor microphysiometry; type: functional, cell-based; how it was run: as §2
# T7 sequence (whole entry): T2 sequence (P18089 whole entry)
# Mus musculus [12] = test: Potentiation of morphine-induced analgesic activity in ip dosed CD1 mouse assessed as latency in radiant heat-induced tail flick administered 15 mins prior to morphine in the presence of 2 mg/kg, ip of idazoxan; type: functional; settings: route intraperitoneal
# How it was run: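 CD-1 mice, radiant heat tail-flick. […] Test agent given 15 min before morphine 5.0 mg/kg sc. Latency read after morphine.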
# Mus musculus [13] = test: Potentiation of morphine-induced analgesic activity in CD1 mouse assessed as latency in radiant heat-induced tail flick at 2 mg/kg, ip administered 15 mins prior to morphine measured up to 120 mins; type: functional, organism-based; design: dose 2 mg/kg; how it was run: as §1
# [14] = target: T8, Alpha-1A adrenergic receptor (Homo sapiens, UniProt P35348); test: Binding affinity to alpha1A adrenergic receptor
# T8 sequence (P35348 whole entry): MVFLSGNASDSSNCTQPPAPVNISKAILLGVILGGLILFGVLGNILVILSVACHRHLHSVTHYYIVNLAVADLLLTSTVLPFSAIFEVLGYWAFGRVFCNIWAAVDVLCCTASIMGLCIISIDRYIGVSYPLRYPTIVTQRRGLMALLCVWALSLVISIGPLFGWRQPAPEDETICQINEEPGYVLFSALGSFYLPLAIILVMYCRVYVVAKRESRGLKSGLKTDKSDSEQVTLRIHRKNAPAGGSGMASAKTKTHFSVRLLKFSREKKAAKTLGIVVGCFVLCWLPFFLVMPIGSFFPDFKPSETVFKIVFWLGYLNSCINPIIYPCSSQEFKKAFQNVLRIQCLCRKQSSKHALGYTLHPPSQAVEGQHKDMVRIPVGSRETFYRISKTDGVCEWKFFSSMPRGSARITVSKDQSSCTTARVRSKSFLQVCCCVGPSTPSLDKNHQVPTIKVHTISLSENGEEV
# [15] = Displacement of [3H]2-BFI from Sprague-Dawley rat I2 imidazoline binding site by liquid scintillation counting
# [16] = Binding affinity to I2 imidazoline binding site
# Mus musculus [17] = test: Analgesic activity in CD1 mouse assessed as latency in radiant heat-induced tail flick at 5 mg/kg, sc after 30 mins; type: functional, organism-based; design: dose 5 mg/kg; how it was run: as §1
# [18] = Selectivity ratio of I2 imidazoline binding site to alpha2 adrenergic receptor
Compound,Ki [4] [µM],Ki [5] [µM],Ki [8] [µM],pKb [9],pKb [10],pKb [11],other results
COC(=O)[C@@H]1[C@H]2C[C@H]3c4[nH]c5ccccc5c4CCN3C[C@@H]2CC[C@@H]1O,–,–,–,–,–,–,Activity (Mus musculus [1]): inactive
c1ccc(C2COC(C3=NCCN3)CO2)cc1 (racemic),0.501,> 10,> 10,6.4,< 5,< 5,Activity (Mus musculus [2]): inactive; Activity (Mus musculus [3]): inactive; Activity (Mus musculus [6]): Active; Ki [7]: > 10 µM; Activity (Mus musculus [12]): -24%; Activity (Mus musculus [13]): Active; Ki [14]: > 10 µM; pKi [15]: 6.35
c1ccc2c(c1)OCC(C1=NCCN1)O2 (configuration not stated) [IDAZOXAN],–,–,–,7.73,7.92,7.16,pKi [16]: 8.37; Activity (Mus musculus [13]): inactive
c1ccc(C2(c3ccccc3)COC(C3=NCCN3)CO2)cc1 (configuration not stated),> 10,2.82,7.41,< 5,< 5,< 5,–
CN1CC[C@]23c4c5ccc(O)c4O[C@H]2[C@@H](O)C=C[C@H]3[C@H]1C5,–,–,–,–,–,–,Activity (Mus musculus [17]): Active
c1ccc(CCC2=NCCN2)cc1 [PHENYZOLINE],–,–,–,–,–,–,pKi [16]: 8.6; Selectivity ratio [18]: 794
c1ccc([C@H]2COC[C@@H](C3=NCCN3)O2)cc1 (relative stereo),5.37,> 10,> 10,< 5,< 5,5.18,–
c1ccc([C@@H]2CO[C@@H](C3=NCCN3)CO2)cc1,0.398,> 10,> 10,6.4,< 5,< 5,pKi [15]: 6.52
c1ccc([C@@H]2COC[C@@H](C3=NCCN3)O2)cc1 (relative stereo),6.31,> 10,> 10,< 5,< 5,< 5,–
c1ccc(C2(c3ccccc3)COCC(C3=NCCN3)O2)cc1 (configuration not stated),3.8,4.47,6.17,5.37,< 5,< 5,–
c1ccc([C@H]2CO[C@H](C3=NCCN3)CO2)cc1,7.94,> 10,> 10,< 5,< 5,< 5,pKi [15]: 5.48
c1ccc([C@@H]2CO[C@H](C3=NCCN3)CO2)cc1 (relative stereo),> 10,> 10,> 10,< 5,< 5,5.5,–
